An excerpt weighted towards active compounds, which were near 0.96% of everything screened.
MEP2 TOR yeast – alters MEP2-GFP fluorescence in TOR pathway yeast screen; S. cerevisiae MEP2-GFP strain, flow cytometry GFP, 3 h; 100% = DMSO control level; GFP response vs DMSO, % at 10 µM; 0.51% of 330,000 active;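 active = GFP response versus DMSO above a set limit, roughly screen mean plus 3 SD, cut at about 180% in these data; inconclusive = fewer than 70 cells counted for a yeast strain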;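 note: median GFP fluorescence of the barcode-gated MEP2-GFP cells per well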
LAP4 TOR yeast – yeast TOR pathway LAP4-GFP modulation | GFP response vs DMSO, % at 10 µM | AID 2023 | S. cerevisiae LAP4-GFP multiplex, flow cytometry GFP, 3 h; median GFP as percent of DMSO wells | 0.34% of 320,000 active;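 active = GFP response vs DMSO above a set limit, about the screen mean plus 3 SD, cut at about 150% in these data; inconclusive = under 70 cell events counted for the yeast strain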
AGP1 TOR yeast – yeast TOR pathway AGP1-GFP modulation; AID 2066; 0.02% of 320,000 active; S. cerevisiae AGP1-GFP multiplex flow cytometry, 3 h; GFP as percent of DMSO wells; GFP response vs DMSO, % at 10 µM;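 active = GFP response relative to DMSO above a set limit, near screen average plus 3 SD, cut at about 150% in these data; inconclusive = fewer than 70 cells counted for the yeast strain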;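 note: median GFP channel fluorescence of the gated AGP1 strain per well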
CIT2 TOR yeast – yeast TOR pathway CIT2-GFP modulation. 0.065% of 320,000 active. GFP response vs DMSO, % at 10 µM. S. cerevisiae CIT2-GFP strain, flow cytometry, 3 h; 100 means same as DMSO wells;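 active = GFP response relative to DMSO above a set limit, near the screen mean plus 3 SD, cut at about 150% in these data; inconclusive = Fewer than 70 cells measured for a yeast strain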;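 note: ratio of well median GFP fluorescence to mean of DMSO wells on the plate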
RPL19A TOR yeast – modulators of TOR pathway RPL19A-GFP in S. cerevisiae. S. cerevisiae RPL19A-GFP strain, flow cytometry, 3 h; stronger effect = lower value. percent response vs DMSO, % at 10 µM. 0.3% of 330,000 active. AID 2025;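 active = percent response vs DMSO below 50%; inconclusive = fewer than 70 events counted for the yeast strain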;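 note: median channel GFP fluorescence of the barcoded RPL19A-GFP strain; ratio of sample median GFP to plate DMSO average so 100% = DMSO; lower means less RPL19A-GFP as with rapamycin TOR inhibition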
T cell modulator – modulates CD8 T cell binding to vesicles; 2C CD8+ T cell-vesicle binding, flow cytometry; stronger effect = lower value; response (vesicle binding), % at 7 µM; 0.068% of 330,000 active;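 active = response, share of CD8 T cells binding vesicles, and their 90th percentile fluorescence all below set limits, cut at about 80% in these data, passing the limit was not always enough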;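 note: values below 100% mean blocked vesicle binding to the CD8+ T cells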
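System: murine 2C transgenic CD8+ T lymphocytes; also added: QL9-loaded Drosophila micro-vesicles; times: binding 1.5 h at 37 °C; measured by: flow cytometry, PE anti-B7-1 (FL2) versus Alexa647 anti-CD8 (FL8), PFA-fixed; control set: Peptide-free naked vesicles (low) and QL9 vesicles with 0.7% DMSO vehicle (high)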
* hit, by the source's call; i = inactive; ? = inconclusive; . = no result given; + = active, no number; [ ] = remark or other dose.

SMILES	MEP2 TOR yeast	LAP4 TOR yeast	AGP1 TOR yeast	CIT2 TOR yeast	RPL19A TOR yeast	T cell modulator
CC(NC(=O)/C(C#N)=C/c1ccc([N+](=O)[O-])o1)c1ccccc1 (configuration not stated)	+[may fluoresce violet]	894.7*[may fluoresce violet]	149.7	?	203.0	105.4
CCCOc1ccc(C(=O)NNC(=S)NC(C)=O)cc1	117.2	137.2	108.8	100.9	108.1	900.7
CN(Cc1cccs1)C(=O)C1CC(=O)N(Cc2ccccc2)C1 (configuration not stated)	97.6	110.5	111.5	105.2	95.5	217.1
CCc1ccccc1NC(=O)C(C#N)Cc1cccnc1 (configuration not stated)	208.7*[may fluoresce violet]	93.0	?	?	60.6	250.1
COC(=O)C(Cc1ccc(O)cc1)NC(=O)CCc1ccco1 (configuration not stated)	?	?	?	?	18.1*[may fluoresce violet]	204.2
O=C(Nc1ccc(S(=O)(=O)N2CCOCC2)cc1)c1ccc([N+](=O)[O-])cc1Cl	307.3*	118.3	108.1	101.3	106.9	285.3
CC[C@]12c3[nH]c4ccccc4c3CCN1C(=O)C(CC(=O)NCCC1=CCCCC1)C[C@@H]2C(=O)N1CCN(C(=O)C2CC2)CC1 (some centres not stated)	98.4	101.2	98.4	108.0	99.4	261.9
O=C(COc1ccccc1[N+](=O)[O-])Nc1cccnc1	100.2	98.5	105.8	111.8	100.5	572.7
O=C(Cc1nnc(NC(=O)c2ccccc2)s1)N/N=C/c1ccco1	87.8	88.5	91.1	100.8	97.4	0.0*
CCN(CC)Cc1c(O)ccc2c(=O)c(-c3ccc4c(c3)OCCO4)coc12	182.2*[may fluoresce violet]	85.6	.	?	38.0*[may fluoresce violet]	413.6
Cc1ccc(C(=O)NCC(c2ccco2)N2CCc3ccccc32)cc1 (configuration not stated)	98.1	95.2	89.5	86.9	89.2	337.5
C=CCC1(CC=C)CCCN1C(=O)C1CCC(=O)N(CCc2ccccc2)C1 (configuration not stated)	94.0	103.1	94.3	94.8	99.0	65.7*
CCOC(=O)N1CCN(C(=O)c2ccc(CS(=O)Cc3ccc(C)cc3)o2)CC1 (configuration not stated)	104.9	106.9	106.0	112.8	106.5	42.8*
O=C(NNC(=O)c1ccc2[nH]c(=O)c(=O)[nH]c2c1)c1cccc(Br)c1	103.4	95.6	92.1	91.0	95.2	138.4
Cc1nn(C(=O)c2ccco2)c(C)c1Sc1ccccc1	176.2*	86.6	46.5	108.2	.	341.5
O=C(NCc1ccncc1)C12CC3CC(CC(Cl)(C3)C1)C2	224.8*	145.4	96.1	83.5	90.8	i
COc1ccc(CNC(=O)C2CCCN2S(=O)(=O)c2ccc(C)cc2)cc1 (configuration not stated)	92.8	102.9	97.0	89.0	97.3	275.5
CCOC(=O)C(=Cc1ccc(F)cc1)C(=O)OCC	187.5*	122.5	25.5	107.0	65.0	133.8
CNC(=O)/C(C#N)=C/c1c(N2CCCCCC2)nc2ccccn2c1=O	215.6*	93.3	20.6	80.0	77.1	231.3
O=C1C(=O)N(CCCn2ccnc2)C(c2ccc(Br)cc2)/C1=C(\O)c1ccc2c(c1)OCCO2 (configuration not stated)	96.2	94.8	98.7	93.5	97.9	405.0
CC1(c2nnc(-c3ccccc3)o2)CC(c2ccncc2)=NO1 (configuration not stated)	90.0	108.3	89.0	108.1	98.2	807.2
COCCCNC(=S)Nc1cccc(SC)c1	243.0*[may fluoresce violet]	62.0	?	?	40.6*[may fluoresce violet]	269.3
O=C(CC1C[C@H](C(=O)N2CCOCC2)[C@@]2(CCC3CCCC3)c3[nH]c4ccccc4c3CCN2C1=O)NCC12CC3CC(CC(C3)C1)C2 (some centres not stated)	85.9	95.8	98.9	91.8	90.4	i
COc1ccccc1C1C2=C(CCCC2=O)N(CC(=O)O)C2=C1C(=O)CCC2	257.0*[may fluoresce violet]	57.7	?	?	13.9*[may fluoresce violet]	97.1
CC(C)N=C(Nc1ccccc1)c1cccnc1	176.5*[may fluoresce violet]	90.2	22.3	?	34.4*[may fluoresce violet]	i
O=C(OCC(=O)N1CCN(C(=O)COC(=O)c2ccc(O)cc2O)CC1)c1ccc(O)cc1O	92.2	102.9	102.5	103.8	99.5	189.3
COc1cccc(NC(=O)CCS(=O)(=O)c2ccc3c(c2)oc(=O)n3C)c1	109.2	100.8	81.8	110.7	102.3	246.2
